Measurements taken from ChEMBL document CHEMBL1126812, “Further insights into the molecular mechanisms of action of the serotonergic neurotoxin 5,7-dihydroxytryptamine” (J Med Chem, 1993).

Tests used:
Mus musculus [1] = assay: Effect of central administration on whole mouse brain cholin (Ch) level after 1 week; assay type: functional, organism-based
Method in brief: (§1)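 The dosing, vehicle, controls, microwave sacrifice, timepoints and brain processing were the same as for the amine lines. Whole mouse brain ACh and choline were measured by LCEC on 20 µL aliquots of the filtered 50 000g supernate, which had been stored at -80 °C. Values are % of vehicle controls ± sem, n = 11-18 per group.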

Mus musculus [2] = assay: Effect of central administration on whole mouse brain 3,4-di hydroxyphenylacetic acid (DOPAC) level after 1 hr; assay type: functional, organism-based
Method in brief: (§2)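 Adult male outbred Hsd:ICR mice (25-35 g) under light ether anesthesia received a single 25 or 30 µg (free base) intracranial dose near the left lateral ventricle. Vehicle was 5 µL isotonic saline with 1.0 mg/mL ascorbate, and controls got vehicle alone. Mice were killed by focused microwave (250 ms, 7.0 kW) at 1 h, 1 day or 1 week. Brains were homogenized, spun at 50 000g (4 °C, 1 h) and filtered. Amines and metabolites were measured by LCEC as % of control ± sem, n = 11-18.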

Mus musculus [3] = assay: Effect of central administration on whole mouse brain 5-HT (5-HT) after 1 hr; assay type: functional, organism-based; method in brief: as §2
Mus musculus [4] = assay: Effect of central administration on whole mouse brain 5-HT (5-HT) after 1 week; assay type: functional, organism-based; method in brief: as §2
Mus musculus [5] = assay: Effect of central administration on whole mouse brain 5-hydroxyindole-3-acetic acid (5-HIAA) level after 1 hr; assay type: functional, organism-based; method in brief: as §2
Mus musculus [6] = assay: Effect of central administration on whole mouse brain acetylcholine (ACh) level after 1 hr; assay type: functional, organism-based; method in brief: as §1
Mus musculus [7] = assay: Effect of central administration on whole mouse brain 3,4-di hydroxyphenylacetic acid (DOPAC) level after 1 week; assay type: functional, organism-based; method in brief: as §2
Mus musculus [8] = assay: Effect of central administration on whole mouse brain dopamine (DA) level after 1 day; assay type: functional, organism-based; method in brief: as §2
Mus musculus [9] = assay: Effect of central administration on whole mouse brain 5-hydroxyindole-3-acetic acid (5-HIAA) level after 1 day; assay type: functional, organism-based; method in brief: as §2
Mus musculus [10] = assay: Effect of central administration on whole mouse brain acetylcholine (ACh) level after 1 day; assay type: functional, organism-based; method in brief: as §1
Mus musculus [11] = assay: Effect of central administration on whole mouse brain homovanillic acid (HAV) level after 1 day; assay type: functional, organism-based; method in brief: as §2
Mus musculus [12] = assay: Effect of central administration on whole mouse brain 5-hydroxytryptamine (5-HT) after 1 day; assay type: functional, organism-based; method in brief: as §2
Mus musculus [13] = assay: Effect of central administration on whole mouse brain 5-hydroxyindole-3-acetic acid (5-HIAA) level after 1 week; assay type: functional, organism-based; method in brief: as §2
Mus musculus [14] = assay: Effect of central administration on whole mouse brain norepinephrine (NE) level after 1 week; assay type: functional, organism-based; method in brief: as §2
Mus musculus [15] = assay: Effect of central administration on whole mouse brain norepinephrine (NE) level after 1 day; assay type: functional, organism-based; method in brief: as §2
Mus musculus [16] = assay: Effect of central administration on whole mouse brain norepinephrine (NE) level after 1 hr; assay type: functional, organism-based; method in brief: as §2
Mus musculus [17] = assay: Weight which caused death of 50% of the treated animals within 1 hr following drug administration; assay type: ADME, organism-based; conditions: in vivo
Method in brief: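 Adult male outbred Hsd:ICR albino mice, 25-35 g, given compound (dose as free base) intracranially near the left lateral ventricle under light ether anesthesia, in 5 µL isotonic saline containing 1.0 mg/mL ascorbic acid. Deaths within 1 h were scored, and LD50 (injected weight) was derived by Dixon's statistical method, reported as mean ± standard deviation on a log microgram scale.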

Mus musculus [18] = assay: Effect of central administration on whole mouse brain cholin (Ch) level after 1 day; assay type: functional, organism-based; method in brief: as §1
Mus musculus [19] = assay: Effect of central administration on whole mouse brain dopamine (DA) level after 1 hr; assay type: functional, organism-based; method in brief: as §2
Mus musculus [20] = assay: Effect of central administration on whole mouse brain cholin (Ch) level after 1 hr; assay type: functional, organism-based; method in brief: as §1
Mus musculus [21] = assay: Effect of central administration on whole mouse brain acetylcholine (ACh) level after 1 week; assay type: functional, organism-based; method in brief: as §1
Mus musculus [22] = assay: Effect of central administration on whole mouse brain 3,4-di hydroxyphenylacetic acid (DOPAC) level after 1 day; assay type: functional, organism-based; method in brief: as §2
Mus musculus [23] = assay: Effect of central administration on whole mouse brain homovanillic acid (HAV) level after 1 hr; assay type: functional, organism-based; method in brief: as §2
Mus musculus [24] = assay: Effect of central administration on whole mouse brain 5-hydroxyindole-3-acetic acid(5-HIAA)level after 1 week; assay type: functional, organism-based; method in brief: as §2
Mus musculus [25] = assay: Effect of central administration on whole mouse brain 3,4-di hydroxyphenylacetic acid (DOPAC)level after 1 week; assay type: functional, organism-based; method in brief: as §2
Mus musculus [26] = assay: Effect of central administration on whole mouse brain 5-hydroxyindole-3-acetic acid(5-HIAA)level after 1 day; assay type: functional, organism-based; method in brief: as §2
Mus musculus [27] = assay: Effect of central administration on whole mouse brain choline (Ch) level after 1 day; assay type: functional, organism-based; method in brief: as §1
Mus musculus [28] = assay: Effect of central administration on whole mouse brain homovanillic acid (HAV) level after 1 week; assay type: functional, organism-based; method in brief: as §2
Mus musculus [29] = assay: Effect of central administration on whole mouse brain 5-hydroxyindole-3-acetic acid(5-HIAA)level after 1 hr; assay type: functional, organism-based; method in brief: as §2
Mus musculus [30] = assay: Effect of central administration on whole mouse brain 5-hydroxytryptamine (5-HT) level after 1 day; assay type: functional, organism-based; method in brief: as §2
Mus musculus [31] = assay: Effect of central administration on whole mouse brain dopamine (DA) level after 1 week; assay type: functional, organism-based; method in brief: as §2
Mus musculus [32] = assay: Effect of central administration on whole mouse brain choline (Ch) level after 1 hr; assay type: functional, organism-based; method in brief: as §1
Mus musculus [33] = assay: Effect of central administration on whole mouse brain choline (Ch) level after 1 week; assay type: functional, organism-based; method in brief: as §1
Mus musculus [34] = assay: Effect of central administration on whole mouse brain 5-hydroxytryptamine (5-HT) level after 1 week; assay type: functional, organism-based; method in brief: as §2

Structure (SMILES) | Level (Mus musculus [2]) [%] | Level (Mus musculus [3]) [%] | Level (Mus musculus [6]) [%] | Level (Mus musculus [8]) [%] | Level (Mus musculus [10]) [%] | Level (Mus musculus [11]) [%] | Level (Mus musculus [14]) [%] | Level (Mus musculus [15]) [%] | Level (Mus musculus [16]) [%] | LD50 (Mus musculus [17]) [µg] | Level (Mus musculus [19]) [%] | Level (Mus musculus [21]) [%] | Level (Mus musculus [22]) [%] | Level (Mus musculus [23]) [%] | also measured
NCCc1c[nH]c2c1C(=O)C(O)=C(C1=C(O)c3[nH]cc(CCN)c3C(=O)C1=O)C2=O | 74 | 88 | 83 | 85 | 78 | 85 | 89 | 82 | 95 | 25.4 | 97 | 123 | 116 | 102 | Level (Mus musculus [1]): 115%; Level (Mus musculus [4]): 103%; Level (Mus musculus [5]): 118%; Level (Mus musculus [7]): 101%; Level (Mus musculus [9]): 76%; Level (Mus musculus [12]): 75%; Level (Mus musculus [13]): 152%; Level (Mus musculus [18]): 78%; Level (Mus musculus [20]): 126%
NCCc1c[nH]c2c(O)cc(O)cc12 |  |  |  |  |  |  |  |  |  | 51.8 |  |  |  |  | 
NCCc1c[nH]c2c1C(=O)C(=O)C=C2O | 54 | 89 | 100 | 79 | 65 | 92 | 114 | 84 | 80 | 29.6 | 92 | 107 | 107 | 147 | Level (Mus musculus [24]): 106%; Level (Mus musculus [25]): 117%; Level (Mus musculus [26]): 82%; Level (Mus musculus [27]): 57%; Level (Mus musculus [28]): 112%; Level (Mus musculus [29]): 159%; Level (Mus musculus [30]): 72%; Level (Mus musculus [31]): 114%; Level (Mus musculus [32]): 153%; Level (Mus musculus [33]): 106%; Level (Mus musculus [34]): 104%
